Assay results: PubChem BioAssay
Activity calls are given as the source filed them. Cut-off read from the data, not from the text of the source, unless noted: active = inhibition above about 30%; inactive = the rest.

Tests used:
[1] = Her2 expression decrease, cell viability multiplex – SKBR3 breast tumor cells, AlphaScreen, ATP viability, primary screen (AID 461;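 active = Her2 level under about 52% in both replicate screens, with viability over 70% of control, limit read from the data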;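 for Her2 level: lower value means less Her2 protein in the cells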;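 for viability: percent of carrier control wells set as 100% viability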); conditions: SKBR3 Her2 protein level, 18-24 h, measured here: SKBR3 viability, ATP luminescence, at 10 µM
[2] = molecular target: Receptor tyrosine-protein kinase erbB-2 (Homo sapiens) (UniProt P04626); assay: as above; conditions: 18-24 h, at 10 µM, stronger effect = lower value
[3] = reduced viability of SK-BR-3 breast cancer cells – cell-based, 24 h, human, pilot screen (AID 572;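 active = viability at or below 10% of carrier control in both of two separate runs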;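 note: compound exposure lasted between 18 and 24 h rather than exactly 24 h; 100% = carrier-treated control wells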); conditions: SK-BR-3 viability, CellTiter-Glo luminescence, at 10 µM, stronger effect = lower value
[4] = HUVEC growth inhibition – cell-based, human, primary screen (AID 575;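 active = viability at or below 30% in both replicate assays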;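 note: 100% = median of untreated cell wells with 0.1% DMSO on each plate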); conditions: HUVEC proliferation, CellTiter-Glo luminescence, 72 h; at 10 µM; stronger effect = lower value
Procedure, shortened: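 Assay system: Primary human umbilical vein endothelial cells | Quantity: 1250 cells per well | Medium: Supplemented EBM, 2% fetal bovine serum | Detection: CellTiter-Glo luminescence measuring cellular ATP | Read-out: % viability vs DMSO wells | Plate: Collagen-coated 384-well format | Times: 72 h exposure, 37 °C, 5% CO2, 30 min RT equilibration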

[5] = H69AR cell proliferation blockers – human, duplicate replicates, primary screen (AID 580;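 active = viability at or under a set limit in both replicates, limit being median viability minus 3 SD, cut at about 48% in these data, passing the limit was not always enough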;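 note: 100% = mean luminescence of untreated wells and 0% = no signal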); conditions: H69AR lung tumor cells viability, ATP luminescence, 72 h; at 10 µM; stronger effect = lower value
[6] = MRP1 drug-resistance reversers in H69AR cells – cell-based, doxorubicin co-treatment, pilot screen (AID 601;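 active = viability loss from added drug above about 55%, and viability with drug at most 40%, in both replicates, limit read from the data, passing the limit was not always enough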); conditions: CellTiter-Glo, 72 h, at 10 µM; for differential viability (reversal): stronger effect = higher value
[7] = yeast transport mutant growth inhibition pilot in 384-well plates, post-Golgi transport modulator project (AID 636; in the data active = inhibition above about 31%); conditions: absorbance 615 nm, about 18 h, stronger effect = higher value
[8] = growth suppression of yeast trafficking mutant, preliminary HTS, modulators of trafficking downstream of Golgi apparatus project, 1536-format plate, OD 615 nm (AID 637); conditions: yeast transport mutant growth, absorbance 615 nm, 18 h; stronger effect = higher value
[9] = H69AR cells + 2 uM doxorubicin, measured here: viability with 2 uM doxorubicin, stronger effect = lower value
[10] = H69AR cells, compound alone cytotoxicity

Sequence of Receptor tyrosine-protein kinase erbB-2 (Homo sapiens) (P04626 whole entry, looked up): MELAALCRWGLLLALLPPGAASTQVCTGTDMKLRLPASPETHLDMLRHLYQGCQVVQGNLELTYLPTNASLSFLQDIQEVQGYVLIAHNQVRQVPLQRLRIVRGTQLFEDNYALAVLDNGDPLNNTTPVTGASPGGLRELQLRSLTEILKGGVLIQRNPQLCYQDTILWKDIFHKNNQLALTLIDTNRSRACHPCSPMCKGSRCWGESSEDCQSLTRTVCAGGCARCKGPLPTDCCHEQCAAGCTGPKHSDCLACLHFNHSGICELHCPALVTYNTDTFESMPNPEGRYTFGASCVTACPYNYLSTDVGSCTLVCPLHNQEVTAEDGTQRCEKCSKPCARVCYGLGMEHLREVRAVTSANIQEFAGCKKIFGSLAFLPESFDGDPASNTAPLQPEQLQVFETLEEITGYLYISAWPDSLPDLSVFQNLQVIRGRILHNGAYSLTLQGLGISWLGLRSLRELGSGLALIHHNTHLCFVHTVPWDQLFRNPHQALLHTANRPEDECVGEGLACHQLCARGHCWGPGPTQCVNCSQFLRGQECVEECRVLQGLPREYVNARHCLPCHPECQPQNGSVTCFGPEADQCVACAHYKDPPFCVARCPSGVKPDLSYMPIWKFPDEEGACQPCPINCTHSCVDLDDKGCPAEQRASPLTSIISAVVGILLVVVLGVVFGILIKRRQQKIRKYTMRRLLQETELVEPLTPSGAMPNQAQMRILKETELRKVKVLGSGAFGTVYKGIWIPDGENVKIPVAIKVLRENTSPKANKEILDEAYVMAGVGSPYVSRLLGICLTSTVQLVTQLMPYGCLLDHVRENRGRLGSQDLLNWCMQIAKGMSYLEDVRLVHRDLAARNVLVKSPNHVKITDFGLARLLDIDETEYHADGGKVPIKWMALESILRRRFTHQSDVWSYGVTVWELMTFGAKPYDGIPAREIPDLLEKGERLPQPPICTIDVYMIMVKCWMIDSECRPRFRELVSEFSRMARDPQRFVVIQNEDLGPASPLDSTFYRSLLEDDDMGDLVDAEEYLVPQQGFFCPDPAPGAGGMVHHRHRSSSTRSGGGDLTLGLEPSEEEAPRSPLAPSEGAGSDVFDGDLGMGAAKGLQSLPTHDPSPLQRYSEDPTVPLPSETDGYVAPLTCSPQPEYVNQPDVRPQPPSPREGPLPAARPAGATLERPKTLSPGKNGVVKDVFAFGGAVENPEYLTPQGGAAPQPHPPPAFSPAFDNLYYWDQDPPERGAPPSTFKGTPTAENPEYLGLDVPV

| SMILES | viability [1] [%] | Her2 level [2] | viability [3] | viability [4] | viability [5] | differential viability (reversal) ([6]; H69AR cells + 2 uM doxorubicin) | viability [6, 9] [%] | viability [6, 10] [%] | inhibition [7] | inhibition [8] |
| --- | --- | --- | --- | --- | --- | --- | --- | --- | --- | --- |
| CCC(=O)N1CCN=C1SCc1ccc(Cl)cc1 | 90 | 93.5% (inactive) | 90% (inactive) | 77.3% (inactive) | 95.1% (inactive) | 10.8% (inactive) | 84.3 | 95.1 | 1.04% (inactive) | 31.5% (active) |
| COc1ccc(-c2cc(C(F)(F)F)nc(SCC(=O)NCc3ccco3)n2)cc1OC | 96.5 | 84% (inactive) | 96.5% (inactive) | 68.1% (inactive) | 55.2% (inactive) | -25.6% (inactive) | 80.9 | 55.2 | -0.66% (inactive) | -0.32% (inactive) |
| Cc1ccc(Cn2nnc3c(=O)[nH]c(C4CCN(C(=O)c5cccs5)CC4)nc32)cc1 | 90.5 | 84% (inactive) | 90.5% (inactive) | 73.4% (inactive) | 86% (inactive) | 2.21% (inactive) | 83.8 | 86 | -3.73% (inactive) | -1.94% (inactive) |
| CC(=O)Nc1ccc(S(=O)(=O)N2CCC(c3nc4ccccc4[nH]3)CC2)cc1 | 93 | 81.5% (inactive) | 93% (inactive) | 78.9% (inactive) | 93.6% (inactive) | 9.73% (inactive) | 83.9 | 93.6 | -3.78% (inactive) | 0% (inactive) |
| COc1ccccc1OCCCCNCCO | 95.5 | 116% (inactive) | 95.5% (inactive) | 92% (inactive) | 101% (inactive) | 12.6% (inactive) | 88.7 | 101 | -1.56% (inactive) | -7.83% (inactive) |
| O=C(NCCc1ccccc1)C1CCN(S(=O)(=O)N2CCC3(CC2)OCCO3)CC1 | 102 | 88.5% (inactive) | 102% (inactive) | 88.5% (inactive) | 99.3% (inactive) | 10.9% (inactive) | 88.4 | 99.3 | -2.37% (inactive) | 0.16% (inactive) |
| COc1ccc(C2=NO[C@@H]3C(=O)N(c4ccc5c(c4)OCCO5)C(=O)[C@H]23)cc1OC | 85 | 112% (inactive) | 85% (inactive) | 81.7% (inactive) | 80.3% (inactive) | -6.85% (inactive) | 87.1 | 80.3 | 2.34% (inactive) | -5.08% (inactive) |
| OCCn1c(-c2ccc3c(c2)OCO3)csc1=Nc1ccccc1 | 97 | 71.5% (inactive) | 97% (inactive) | 51.4% (inactive) | 88.7% (inactive) | -2.46% (inactive) | 91.2 | 88.7 | -4.4% (inactive) | 5.9% (inactive) |
| O=C1CC2CS(=O)(=O)CC2N1c1ccc(Oc2ccccc2)cc1 (stereo not given) | 99 | 87% (inactive) | 99% (inactive) | 78.6% (inactive) | 95.6% (inactive) | -2.44% (inactive) | 98 | 95.6 | -5.47% (inactive) | 3.11% (inactive) |
| O=C(c1ccc(Br)o1)N(c1ccc(Br)cc1)C1C=CS(=O)(=O)C1 (stereo not given) | 89 | 156% (inactive) | 89% (inactive) | 80% (inactive) | 87% (inactive) | 5.32% (inactive) | 81.7 | 87 | 5% (inactive) | 21% (inactive) |
| COC(=O)c1ccccc1NC(=O)c1cc(-c2ccc(OC)c(OC)c2)on1 | 99 | 90.5% (inactive) | 99% (inactive) | 114% (inactive) | 77.8% (inactive) | 5.72% (inactive) | 72 | 77.8 | -7.57% (inactive) | -8% (inactive) |
| CCOC(=O)N1CCN(C(=O)CSc2ncnc3ccccc23)CC1 | 92 | 96% (inactive) | 92% (inactive) | 87.2% (inactive) | 89.1% (inactive) | 14.9% (inactive) | 74.1 | 89.1 | -1.33% (inactive) | 0.33% (inactive) |
| Cc1nn(-c2ccccc2)c(Cl)c1C(=O)NCC(=O)O | 100 | 96% (inactive) | 100% (inactive) | 105% (inactive) | 113% (inactive) | 1.59% (inactive) | 111 | 113 | -6.45% (inactive) | 0.17% (inactive) |
| O=C(NC1CCCCCC1)C1c2ccccc2C(=O)N1Cc1cccnc1 (stereo not given) | 108 | 99.5% (inactive) | 108% (inactive) | 74.3% (inactive) | 90.1% (inactive) | -12.5% (inactive) | 103 | 90.1 | 0.13% (inactive) | -7.3% (inactive) |
| S=c1[nH]nc(Cc2ccccc2)n1-c1ccccc1 | 108 | 112% (inactive) | 108% (inactive) | 113% (inactive) | 92.9% (inactive) | 6.14% (inactive) | 86.7 | 92.9 | -4.1% (inactive) | -6.33% (inactive) |
| CN(C)C(=O)Cn1c(SCC(=O)NC2CCCCC2)nc2ccccc21 | 72 | 76% (inactive) | 72% (inactive) | 101% (inactive) | 102% (inactive) | 14.8% (inactive) | 87.5 | 102 | -6.08% (inactive) | 0.16% (inactive) |
| O=C(c1cccc(C(=O)N2CCN(c3ccccc3)CC2)c1)N1CCN(c2ccccc2)CC1 | 95.5 | 106% (inactive) | 95.5% (inactive) | 81.3% (inactive) | 90.7% (inactive) | 6.69% (inactive) | 84 | 90.7 | -2.47% (inactive) | -0.33% (inactive) |
| CN(C)S(=O)(=O)c1ccc(S(=O)(=O)Nc2ccc3c(c2)oc2ccccc23)cc1 | 79.5 | 97% (inactive) | 79.5% (inactive) | 59.2% (inactive) | 73.2% (inactive) | -2.9% (inactive) | 76.1 | 73.2 | 2.11% (inactive) | -3.64% (inactive) |
| CCCn1c(=N)n(CC(=O)c2cccs2)c2ccccc21 | 92 | 106% (inactive) | 92% (inactive) | 93.2% (inactive) | 91% (inactive) | -1.29% (inactive) | 92.3 | 91 | -7.33% (inactive) | -4.19% (inactive) |
| CCOC(=O)c1ccc(NC(=O)NC(C)C2CCCO2)cc1 (stereo not given) | 97.5 | 96.5% (inactive) | 97.5% (inactive) | 108% (inactive) | 95.6% (inactive) | 5.2% (inactive) | 90.4 | 95.6 | -1.32% (inactive) | -7.94% (inactive) |
| CCOc1ccc(C2CC(=O)NC3=C2C(=O)CCC3)cc1Cl (stereo not given) | 108 | 97.5% (inactive) | 108% (inactive) | 88.4% (inactive) | 99.4% (inactive) | 14.2% (inactive) | 85.2 | 99.4 | -4.21% (inactive) | 0% (inactive) |
| Cc1ccccc1CS(=O)(=O)Cc1ccc(C(=O)NCCCN2CCOCC2)o1 | 77 | 97% (inactive) | 77% (inactive) | 104% (inactive) | 98.2% (inactive) | 3.12% (inactive) | 95.1 | 98.2 | -0.39% (inactive) | -6.13% (inactive) |
| CCn1c(SCC(=O)Nc2nnc(C)s2)nnc1-c1ccncc1 | 112 | 76% (inactive) | 112% (inactive) | 107% (inactive) | 95.5% (inactive) | 4.15% (inactive) | 91.4 | 95.5 | -7.43% (inactive) | 6.17% (inactive) |
| CC1CCN(CCCNC(=O)c2cn(C)c3ccc(S(=O)(=O)N4CCCC4)cc3c2=O)CC1 | 90.5 | 80% (inactive) | 90.5% (inactive) | 96.9% (inactive) | 91% (inactive) | 3.01% (inactive) | 88 | 91 | -6.76% (inactive) | 1% (inactive) |
| COc1cccc(N2CCN(CC(=O)Nc3nnc(-c4ccccc4)s3)CC2)c1 | 86 | 86% (inactive) | 86% (inactive) | 54.7% (inactive) | 83.5% (inactive) | -19.7% (inactive) | 103 | 83.5 | -3.12% (inactive) | -1.64% (inactive) |
| O=C(Nc1ccc(Cl)cc1)C1CC=CCC1C(=O)OCC(F)(F)C(F)F (stereo not given) | 93 | 92.5% (inactive) | 93% (inactive) | 103% (inactive) | 94.6% (inactive) | 7.29% (inactive) | 87.3 | 94.6 | -6.89% (inactive) | -3% (inactive) |
| CCN(CC)CCCC1(CN)OCCc2ccccc21 (stereo not given) | 98.5 | 88.5% (inactive) | 98.5% (inactive) | 93.3% (inactive) | 83.8% (inactive) | -18.9% (inactive) | 103 | 83.8 | -0.39% (inactive) | 23.8% (inactive) |
| Cn1c(=O)c2c(nc(Oc3ccc4c(c3)OCO4)n2Cc2ccc(F)cc2)n(C)c1=O | 79.5 | 74.5% (inactive) | 79.5% (inactive) | 72.1% (inactive) | 74.7% (inactive) | -8.34% (inactive) | 83 | 74.7 | -2.84% (inactive) | 3.49% (inactive) |
| O=C(CN1CCCCCC1)OCCN=C1NS(=O)(=O)c2ccccc21 | 108 | 96.5% (inactive) | 108% (inactive) | 88.1% (inactive) | 113% (inactive) | 22.9% (inactive) | 89.8 | 113 | -2.21% (inactive) | -6.51% (inactive) |
